Compound activity: PubChem BioAssay, several laboratories
Hits are enriched below; roughly 2.7% of the tested compounds scored in any of these assays.
MsrA inhibitor – bovine MsrA inhibition | purified bovine MsrA, absorbance read-out | inhibition, % at 15.5 µM | AID 651718 | actives 0.75% (n = 360,000); in the data active = inhibition above about 4.5%;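 note: 0% = vehicle wells with enzyme and 100% = reference inhibitor wells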
ARFGAP1 inhibitor – rat ARFGAP1 inhibition; inhibition, % at 16.5 µM; Arfgap1-stimulated ARF1 GTP hydrolysis, GDP FP detection; actives 0.26% (n = 360,000);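 active = inhibition above a per-plate limit, mean inhibition of low control wells plus 3 SD, cut at about 25% in these data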;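 note: 0% = DMSO wells with enzyme and 100% = wells lacking Arfgap1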
Target sequence (Q62848 1-136 limits assumed): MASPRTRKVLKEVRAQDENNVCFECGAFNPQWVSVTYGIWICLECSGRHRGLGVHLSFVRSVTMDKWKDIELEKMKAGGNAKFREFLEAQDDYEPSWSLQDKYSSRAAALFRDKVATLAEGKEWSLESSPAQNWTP
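Material: rat Arfgap1 catalytic domain, aa 1-136; also added: human ARF1(Δ1-17)-GTP substrate; compound dosing: one concentration, 16.5 µM, DMSO 1.26%; incubation: GTP hydrolysis reaction 2 h at 25 °C; measured by: Tracer-displacement fluorescence polarization with EDTA stop, 620/688 nm; evaluation: % inhibition from polarization; repeats: one replicate per compound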
ASAP1 inh – blocks human ASAP1-stimulated Arf1 GTP hydrolysis; actives 0.19% (n = 360,000); inhibition, % at 16.5 µM; Q9ULH1; GDP FP detection; in the data active = inhibition above about 25%;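 note: 0% = vehicle with enzyme and substrate and 100% = no enzyme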
Target sequence (Q9ULH1 325-724 limits assumed): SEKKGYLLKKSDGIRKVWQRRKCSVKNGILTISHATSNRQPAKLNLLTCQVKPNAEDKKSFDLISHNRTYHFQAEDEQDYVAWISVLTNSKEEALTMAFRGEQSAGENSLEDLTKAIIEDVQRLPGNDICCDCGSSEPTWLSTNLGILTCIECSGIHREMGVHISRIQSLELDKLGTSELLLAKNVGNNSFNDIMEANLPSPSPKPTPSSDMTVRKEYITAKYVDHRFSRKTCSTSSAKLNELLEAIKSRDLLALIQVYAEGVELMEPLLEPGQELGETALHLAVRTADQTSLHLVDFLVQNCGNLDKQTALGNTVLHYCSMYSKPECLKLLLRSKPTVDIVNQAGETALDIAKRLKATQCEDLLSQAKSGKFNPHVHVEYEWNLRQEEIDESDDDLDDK
HGIII-sPLA2 inh – Blocks human group III sPLA2 activity; AID 743126; actives 0.56% (n = 370,000); QFRET BODIPY PC-A2 liposome hydrolysis, fluorescence; Q9NZ20; inhibition, % at 12.2 µM;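 active = inhibition above mean plus 3 SD of compounds lying within the high and low control bounds, cut at about 19% in these data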;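 note: 0% = median of test compound wells and 100% = no enzyme DMSO wells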
NR1D1 modulator – modulators of human Rev-erb alpha DNA binding. P20393. actives 0.79% (n = 370,000). activity, % at 10 µM. Rev-erbα–FITC-DNA binding, fluorescence polarization, 90 min. AID 1259318;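 active = activity above about 14%, limit read from the data; passing the limit was not always enough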;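 note: 0% = DMSO wells with 35 nM protein and 100% = DMSO wells with 750 nM protein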
bovine MsrA act – activates bovine MsrA enzyme; purified bovine MsrA, absorbance read-out; activation, % at 10.6 µM; actives 0.3% (n = 360,000); AID 602163; in the data active = activation above about 7.5%;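 note: 0% = vehicle and 100% = reference activator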
hGIII sPLA2 conf – human GIII-sPLA2 inhibition, confirmation; shares compounds with HGIII-sPLA2 inh; recombinant hGIII-sPLA2, BODIPY PC-A2 QFRET fluorescence; inhibition, % at 12.2 µM; actives 34% (n = 2,000);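 active = mean inhibition across triplicates above the hit cutoff set in the earlier primary screen, cut at about 19% in these data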;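 note: 0% = enzyme with DMSO and 100% = DMSO wells lacking enzyme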
535nm interf – 535nm fluorescence interference, HGIII-sPLA2 counter-screen; shares compounds with HGIII-sPLA2 inh; actives 8.5% (n = 2,000); inhibition, % at 12.2 µM; BODIPY FL product fluorescence interference, QFRET;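 active = average inhibition above the solvent-only control mean plus 3 SD, cut at about 6% in these data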;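 note: 0% = DMSO with substrate plus product and 100% = DMSO with substrate alone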
535nm interf DR – interferes with 535nm fluorescence in dose response counter-screen. 240 tested, under 10 active. shares compounds with HGIII-sPLA2 inh. AID 743455. BODIPY FL product fluorescence interference, cell-free. IC50, µM;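 active = IC50 at or below 10 µM; inactive = IC50 above 10 µM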
Rev-erbA confirm – Rev-erb alpha (human) modulation, hit confirmation; shares compounds with NR1D1 modulator; Rev-erb alpha FITC-DNA binding, fluorescence polarization, 90 min; activation, % at 25 µM; actives 61% (n = 3,000);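 active = activation at or above a set limit, or at least 3 SD above the negative control mean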;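 note: 0% = 35 nM protein with DMSO and 100% = 750 nM protein high control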
RORg DNA counter – counter-screen for Rev-erb alpha modulators: RORgamma DNA binding; shares compounds with NR1D1 modulator; purified RORgamma protein-FITC-DNA binding, fluorescence polarization; IC50, µM; actives 8% (n = 910); AID 1259320;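 active = Compounds whose fitted half-maximal concentration for disrupting protein-DNA binding is below 10 micromolar; the record names Rev-erb in its text, so the target is in doubt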
Active calls of the source: *; i = inactive; . = no result given.

SMILES | MsrA inhibitor | ARFGAP1 inhibitor | ASAP1 inh | HGIII-sPLA2 inh | NR1D1 modulator | bovine MsrA act | hGIII sPLA2 conf | 535nm interf | Rev-erbA confirm | others
CN(C)c1ccc(/C=C(/C(=O)c2ccc(Cl)cc2Cl)n2cncn2)cc1 | -1 | -10 | 6 | -5 | 21* | -3 | . | . | 18*
O=C(NN=Cc1ccc(O)cc1)c1cc(-c2ccc(Cl)cc2)n[nH]1 | . | . | . | -4 | 5 | . | . | . | .
O=C(OC12CCCN(C1)/C(=C/c1cccc(Cl)c1)C2)c1ccno1 (stereo not drawn) | . | . | . | -2 | -3 | . | . | . | .
COc1ccc(C(=O)NC(=S)NNC(=O)COc2ccccc2)cc1 | -1 | -2 | 7 | 7 | 8 | 5 | . | . | .
COc1ccc(-n2c(COc3ccccc3)nnc2SCC(=O)Nc2ccccc2-c2ccccc2)cc1 | . | . | . | -23 | -4 | . | . | . | .
CCCCCCCNC(=O)C1(CC2CC(c3cccc(Br)c3)=NO2)CCN(C(=O)C2CCCC2)CC1 (stereo not drawn) | 3 | 2 | 4 | -8 | -6 | 0 | . | . | .
CCN(CC)S(=O)(=O)c1ccc2[nH]cc(C(=O)NCCCN3CCCCC3C)c(=O)c2c1 (stereo not drawn) | 2 | 11 | 5 | -6 | 27* | 1 | . | . | 2
COc1ccc(NC(=O)NNC(=O)c2cc3ccccc3cc2O)cc1 | 1 | -11 | 6 | 22* | 46* | -5 | 23* | 2 | 30* | RORg DNA counter=>40
Cc1ccc(Nc2n[nH]c(=S)s2)cc1F | 1 | -3 | -6 | 16 | -5 | 7 | . | . | .
CN(C)c1ccc(-c2nc3ncc(Cl)cc3[nH]2)cc1 | . | . | . | 10 | -5 | . | . | . | .
C/C(=N\NC(=O)COc1cccc(C)c1)c1ccc2ccccc2c1O | 1 | -7 | 2 | 22* | 217* | -2 | 39* | 6.0* | 165* | RORg DNA counter=>40
Fc1ccc2nc(Nc3nc4cc5c(cc4s3)OCCO5)sc2c1 | 4 | 11 | 5 | 24* | 32* | -3 | 15 | 6.5* | 39* | RORg DNA counter=>40
CCOc1ccc(/C=N/NC(=O)c2cc3c(OC)cccc3[nH]2)cc1 | 0 | 14 | 3 | -13 | -5 | -4 | . | . | .
COc1ccc(NC(=O)CN(C)C(=O)CNC(=O)c2sc3ccccc3c2Cl)cc1 | 1 | 19 | 14 | 10 | -2 | -1 | . | . | .
O=C(c1cc2cc(Br)ccc2[nH]1)N1CCc2ccccc21 | -1 | -4 | 0 | 3 | 49* | -2 | . | . | 54* | RORg DNA counter=>40
COCOCCn1cc(CN2CCS(=O)(=O)N(Cc3ccc(-c4ccc(OC)c(OC)c4)cc3)C(C)C2=O)nn1 (stereo not drawn) | -1 | 10 | -1 | -8 | 8 | -3 | . | . | .
Cc1ccc2nc(Cl)c(C3CC(c4cccs4)=NN3C(=O)CCC(=O)O)cc2c1 (stereo not drawn) | 0 | 5 | -7 | 0 | -2 | -4 | . | . | .
COc1ccc(-n2c(SCc3nc4ccccc4[nH]3)nc3ccccc3c2=O)cc1 | . | . | . | 5 | -6 | . | . | . | .
[C-]#[N+][C@]12C(=O)[C@H](C=C(Cl)[C@@]1(C)C=C)C(C)(C)[C@H]1C(=O)N(C)c3cccc2c31 | . | . | . | 31* | 3 | . | 21* | -13 | .
Cc1ccccc1/C=N/NC(=O)c1cccnc1 | 0 | 1 | -5 | -1 | 3 | -8 | . | . | .
CC1(C)Cc2nc3sc(C(=O)NCCCO)c(N)c3cc2CO1 | 0 | 2 | -3 | 21* | 3 | 0 | -1 | -4 | .
Oc1ccccc1N=Nc1nc(-c2ccccc2)c(-c2ccccc2)[nH]1 | 1 | 12 | 7 | 28* | 25* | 0 | 14 | 16* | 33* | RORg DNA counter=>40
Cc1cc(C(=O)NNC(=S)NC(C)c2ccccc2)c2ccccc2n1 (stereo not drawn) | 1 | 11 | -1 | 24* | 1 | -1 | 29* | -7 | . | 535nm interf DR=>122
CN(C)c1ccc(/C=C/c2nc3ccccc3c(=O)n2CCO)cc1 | 3 | 2 | 4 | -3 | 10 | -3 | . | . | .
Cc1cccn2c(=O)c3cc(C(=O)NC4CCS(=O)(=O)C4)n(Cc4ccccc4)c3nc12 (stereo not drawn) | 1 | -13 | 3 | 0 | 44* | -5 | . | . | 14
SMILES | MsrA inhibitor | ARFGAP1 inhibitor | ASAP1 inh | HGIII-sPLA2 inh | NR1D1 modulator | bovine MsrA act | hGIII sPLA2 conf | 535nm interf | Rev-erbA confirm | others
COc1ccc(C(=O)N/N=C/c2cc3ccccc3[nH]c2=S)cc1 | 1 | 11 | 15 | 44* | -1 | -2 | 35* | 10* | .
Cc1ccc(-c2cc(C(=O)NN=Cc3c(O)ccc4ccccc34)[nH]n2)cc1C | . | . | . | 26* | 22* | . | -17 | -10 | 16*
COc1ccc2cc(C(=O)N/N=C/c3sc4ccccc4c3O)ccc2c1 | 2 | -1 | 9 | 21* | 28* | -5 | -28 | -33 | 27*
Cc1ccc(O)c(N=Nc2nccs2)c1 | 2 | -8 | -5 | 25* | 20* | -2 | 19 | 9.9* | 7
C[C@@H]1COc2cc(F)ccc2S(=O)(=O)N1C | . | . | . | 2 | 10 | . | . | . | .
Cc1cccc(C)c1NC(=O)c1ccc2sc([C@@H]3O[C@H](CO)[C@H](O)[C@H](O)[C@H]3O)nc2c1 | 0 | 7 | 1 | -2 | -3 | -2 | . | . | .
CC(=O)c1cc2c(cc1NC(=O)c1cccc(S(=O)(=O)N3CCN(C)CC3)c1)OCO2 | -2 | 14 | 1 | 4 | 20* | -4 | . | . | 5
COCCn1c(=NC(=O)c2ccc(S(=O)(=O)N3CCc4ccccc4C3)cc2)sc2cc(OC)ccc21 | 0 | -4 | 5 | 3 | 54* | 1 | . | . | 19*
Cc1ccccc1OCC(=O)N/N=C/c1ccc([N+](=O)[O-])o1 | 4 | 4 | 0 | 2 | -5 | -10 | . | . | .
COc1ccc(C)cc1NC(=O)c1cc2c(=O)n3ccccc3nc2n1C | 1 | 16 | -7 | 6 | 23* | -4 | . | . | 55* | RORg DNA counter=>40
CCCCOc1ccc(C(=O)n2ccc3ccc(-c4ccc5ccn(Cc6ccccc6)c5c4)cc32)cc1 | . | . | . | 3 | 40* | . | . | . | 45* | RORg DNA counter=>40
Cc1ccccc1C(=O)c1cccn1CC(=O)NC(C)c1ccccc1 (stereo not drawn) | 0 | 18 | 0 | -9 | 7 | -2 | . | . | .
Cc1cc(C)c2c(=O)[nH]c(=O)n(Cc3ccccc3)c2n1 | 1 | -1 | 2 | 5 | 23* | 1 | . | . | 15
COC(=O)[C@]12C[C@H](CC(=O)NCC3CCCCC3)C(=O)N(Cc3ccc(Cl)cc3Cl)C1=C[C@H](C(C)(C)C)O[C@@H]2C | . | . | . | -3 | -5 | . | . | . | .
